According to ChEMBL document CHEMBL1130118, “A novel radioiodination reagent for protein radiopharmaceuticals with L-lysine as a plasma-stable metabolizable linkage to liberate m-iodohippuric acid after lysosomal proteolysis” (J Med Chem, 1997):

Assays:
Format in all cases: ADME, organism-based
Mus musculus [1] = test: The biodistribution time for compound radioactivity after concomitant administration of [131 I ]L-HML-NGA and compound in mice. It is expressed as percent injected dose per neck after 15 minutes; details: in vivo, 0.25 h
Procedure, shortened: (§1)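 Six-week-old male ddY mice received an intravenous injection of a 1:1 mix of the 131I- and 125I-labelled galactosyl-neoglycoalbumin conjugates, each diluted to 90 µg/mL protein in 0.1 M PBS pH 6.0, at 9 µg radioiodinated NGA per mouse. Groups of five were killed at 5, 15 and 30 min, 1 and 3 h. Organs were excised, weighed and well-counted, giving %ID/organ (blood %ID/g) as mean (SD).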

Mus musculus [2] = test: The biodistribution time for compound radioactivity after concomitant administration of [131 I ]L-HML-NGA and compound in mice. It is expressed as percent injected dose per neck after 5 minutes; details: in vivo; procedure, shortened: as §1
Mus musculus [3] = test: The biodistribution time for compound radioactivity after concomitant administration of [131 I ]L-HML-NGA and compound in mice. It is expressed as percent injected dose per neck. Values are mean(SD) of five animals for each experiment after 3 hours; details: in vivo; procedure, shortened: as §1
Mus musculus [4] = test: The biodistribution time for compound radioactivity after concomitant administration of [131 I ]L-HML-NGA and compound in mice. It is expressed as percent injected dose per neck after 30 minutes; details: in vivo, 0.5 h; procedure, shortened: as §1
Mus musculus [5] = test: The biodistribution time for compound radioactivity after concomitant administration of [131 I ]L-HML-NGA and compound in mice. It is expressed as percent injected dose per stomach after 15 minutes; details: in vivo, 0.25 h; procedure, shortened: as §1
Mus musculus [6] = test: The biodistribution time for compound radioactivity after concomitant administration of [131 I ]L-HML-NGA and compound in mice. It is expressed as percent injected dose per stomach after 3 hours; details: in vivo; procedure, shortened: as §1
Mus musculus [7] = test: The biodistribution time for compound radioactivity after concomitant administration of [131 I ]L-HML-NGA and compound in mice. It is expressed as percent injected dose per stomach after 30 minutes; details: in vivo, 0.5 h; procedure, shortened: as §1
Mus musculus [8] = test: The biodistribution time for compound radioactivity after concomitant administration of [131 I ]L-HML-NGA and compound in mice. It is expressed as percent injected dose per stomach after 5 minutes; details: in vivo; procedure, shortened: as §1
Mus musculus [9] = test: The biodistribution time for compound radioactivity after concomitant administration of [[131 I ]L-HML-NGA and compound in mice. It is expressed as percent injected dose per kidney after 1 hour; details: in vivo; procedure, shortened: as §1
Mus musculus [10] = test: The biodistribution time for compound radioactivity after concomitant administration of [[131 I ]L-HML-NGA and compound in mice. It is expressed as percent injected dose per kidney after 15 minutes; details: in vivo, 0.25 h; procedure, shortened: as §1
Mus musculus [11] = test: The biodistribution time for compound radioactivity after concomitant administration of [[131 I ]L-HML-NGA and compound in mice. It is expressed as percent injected dose per kidney after 3 hours; details: in vivo; procedure, shortened: as §1
Mus musculus [12] = test: The biodistribution time for compound radioactivity after concomitant administration of [131 I ]L-HML-NGA and [compound in mice. It is expressed as percent injected dose per stomach after 1 hour; details: in vivo; procedure, shortened: as §1
Mus musculus [13] = test: The biodistribution time for compound radioactivity after concomitant administration of [131 I ]L-HML-NGA and compound in mice. It is expressed as percent injected dose per gram of blood tissue after 1 hour; details: in vivo; procedure, shortened: as §1
Mus musculus [14] = test: The biodistribution time for compound radioactivity after concomitant administration of [131 I ]L-HML-NGA and compound in mice. It is expressed as percent injected dose per gram of blood tissue after 15 minutes; details: in vivo, 0.25 h; procedure, shortened: as §1
Mus musculus [15] = test: The biodistribution time for compound radioactivity after concomitant administration of [131 I ]L-HML-NGA and compound in mice. It is expressed as percent injected dose per gram of blood tissue after 3 hours; details: in vivo; procedure, shortened: as §1
Mus musculus [16] = test: The biodistribution time for compound radioactivity after concomitant administration of [131 I ]L-HML-NGA and compound in mice. It is expressed as percent injected dose per gram of blood tissue after 30 minutes; details: in vivo, 0.5 h; procedure, shortened: as §1
Mus musculus [17] = test: The biodistribution time for compound radioactivity after concomitant administration of [131 I ]L-HML-NGA and compound in mice. It is expressed as percent injected dose per gram of blood tissue after 5 minutes; details: in vivo; procedure, shortened: as §1
Mus musculus [18] = test: The biodistribution time for compound radioactivity after concomitant administration of [131 I ]L-HML-NGA and compound in mice. It is expressed as percent injected dose per intestine after 15 minutes; details: in vivo, 0.25 h; procedure, shortened: as §1
Mus musculus [19] = test: The biodistribution time for compound radioactivity after concomitant administration of [131 I ]L-HML-NGA and compound in mice. It is expressed as percent injected dose per liver after 30 minutes; details: in vivo, 0.5 h; procedure, shortened: as §1
Mus musculus [20] = test: The biodistribution time for compound radioactivity after concomitant administration of [131 I ]L-HML-NGA and compound in mice. It is expressed as percent injected dose per liver after 5 minutes; details: in vivo; procedure, shortened: as §1
Mus musculus [21] = test: The biodistribution time for compound radioactivity after concomitant administration of [131 I ]L-HML-NGA and compound in mice. It is expressed as percent injected dose per neck after 1 hour; details: in vivo; procedure, shortened: as §1
Mus musculus [22] = test: The biodistribution time for compound radioactivity after concomitant administration of [[131 I ]L-HML-NGA and compound in mice. It is expressed as percent injected dose per kidney after 5 minutes; details: in vivo; procedure, shortened: as §1
Homo sapiens [23] = species: Homo sapiens; test: The percent protein-bound radioactivity in NGAfractions following incubation of radioiodinated compound in human serum after 1 hour
Procedure, shortened: (§2)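 Conjugates were diluted to 0.5 mg/mL in 0.1 M PBS pH 6.0, and 20 µL was added to 230 µL of freshly prepared human serum. Samples were incubated at 37 °C and taken at 1, 3, 6 or 24 h. Protein-bound fraction (Rf 0) was separated from small metabolites (Rf 0.6-0.9) by paper chromatography in methanol-water 4:1. Protein-bound radioactivity was divided by the initial radiochemical purity. Values are mean (SD).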

Homo sapiens [24] = species: Homo sapiens; test: The percent protein-bound radioactivity in NGAfractions following incubation of radioiodinated compound in human serum after 24 hours; procedure, shortened: as §2
Homo sapiens [25] = species: Homo sapiens; test: The percent protein-bound radioactivity in NGAfractions following incubation of radioiodinated compound in human serum after 3 hours; procedure, shortened: as §2
Homo sapiens [26] = species: Homo sapiens; test: The percent protein-bound radioactivity in NGAfractions following incubation of radioiodinated compound in human serum after 6 hours; details: in vitro; procedure, shortened: as §2
Mus musculus [27] = test: The biodistribution time for compound radioactivity after concomitant administration of [131 I ]L-HML-NGA and compound in mice. It is expressed as percent injected dose per intestine after 3 hours; details: in vivo; procedure, shortened: as §1
Mus musculus [28] = test: The biodistribution time for compound radioactivity after concomitant administration of [131 I ]L-HML-NGA and compound in mice. It is expressed as percent injected dose per intestine after 30 minutes; details: in vivo, 0.5 h; procedure, shortened: as §1
Mus musculus [29] = test: The biodistribution time for compound radioactivity after concomitant administration of [131 I ]L-HML-NGA and compound in mice. It is expressed as percent injected dose per intestine after 5 minutes; details: in vivo; procedure, shortened: as §1
Mus musculus [30] = test: The biodistribution time for compound radioactivity after concomitant administration of [131 I ]L-HML-NGA and compound in mice. It is expressed as percent injected dose per intestine after 1 hour; details: in vivo; procedure, shortened: as §1
Mus musculus [31] = test: The biodistribution time for compound radioactivity after concomitant administration of [131 I ]L-HML-NGA and compound in mice. It is expressed as percent injected dose per liver after 1 hour; details: in vivo; procedure, shortened: as §1
Mus musculus [32] = test: The biodistribution time for compound radioactivity after concomitant administration of [131 I ]L-HML-NGA and compound in mice. It is expressed as percent injected dose per liver after 3 hours; details: in vivo; procedure, shortened: as §1
[33] = Cumulative radioactivity exerted by compound in the feces at 24 hour postinjection of [131 I ]L-HML-NGA and compound.; details: in vivo
Procedure, shortened: (§3)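 Mice received one i.v. co-injection of the dual-isotope NGA mixture, 9 µg of each radioiodinated protein, and were housed in metabolic cages for 24 h. Cumulative urine and feces were collected and counted. Values are % injected dose, mean (SD) of five animals, with a Student's paired t-test between the two co-administered conjugates.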

[34] = Cumulative radioactivity exerted by compound in the urine at 24 hour postinjection of [131 I ]L-HML-NGA and compound; details: in vivo; procedure, shortened: as §3
Mus musculus [35] = test: The biodistribution time for compound radioactivity after concomitant administration of [[131 I ]L-HML-NGA and compound in mice. It is expressed as percent injected dose per kidney after 30 minutes; details: in vivo, 0.5 h; procedure, shortened: as §1
Mus musculus [36] = test: The biodistribution time for compound radioactivity after concomitant administration of [131 I ]L-HML-NGA and compound in mice. It is expressed as percent injected dose per liver after 15 minutes; details: in vivo, 0.25 h; procedure, shortened: as §1
Mus musculus [37] = test: The biodistribution time for compound radioactivity after concomitant administration of [131 I ]L-HML-NGA and compound in mice. It is expressed as percent injected dose per neck after 3 hours; details: in vivo; procedure, shortened: as §1

Row | Structure (SMILES) | Radioactivity (Mus musculus [1]) [%] | Radioactivity (Mus musculus [2]) [%] | Radioactivity (Mus musculus [4]) [%] | Radioactivity (Mus musculus [5]) [%] | Radioactivity (Mus musculus [6]) [%] | Radioactivity (Mus musculus [7]) [%] | Radioactivity (Mus musculus [8]) [%] | Radioactivity (Mus musculus [9]) [%] | Radioactivity (Mus musculus [10]) [%] | Radioactivity (Mus musculus [11]) [%] | Radioactivity (Mus musculus [12]) [%] | Radioactivity (Mus musculus [13]) [%] | Radioactivity (Mus musculus [14]) [%] | Radioactivity (Mus musculus [15]) [%] | Radioactivity (Mus musculus [16]) [%] | Radioactivity (Mus musculus [17]) [%] | Radioactivity (Mus musculus [18]) [%] | Radioactivity (Mus musculus [19]) [%] | Radioactivity (Mus musculus [20]) [%] | Radioactivity (Mus musculus [21]) [%] | further results
1 | N=C(CCCSC1CC(=O)N(CCCC[C@H](NC(=O)CNC(=O)c2cccc([125I])c2)C(=O)O)C1=O)NC(=O)[C@@H](N)CCCCN (some centres undefined) | 0.25 | 0.11 | 0.19 | 0.5 | 0.35 | 0.36 | 0.24 | 1.04 | 4.38 | 0.22 | 0.42 | 0.73 | 2.76 | 0.41 | 1.7 | 1.17 | 2.26 | 18.1 | 93.67 | 0.07 | Radioactivity (Mus musculus [3]): 0.03%; Radioactivity (Mus musculus [22]): 0.33%; Radioactivity (Homo sapiens [23]): 99.88%; Radioactivity (Homo sapiens [24]): 97.85%; Radioactivity (Homo sapiens [25]): 99.4%; Radioactivity (Homo sapiens [26]): 99.5%; Radioactivity (Mus musculus [27]): 4.96%; Radioactivity (Mus musculus [28]): 4.79%; Radioactivity (Mus musculus [29]): 0.43%; Radioactivity (Mus musculus [30]): 5.17%; Radioactivity (Mus musculus [31]): 5.92%; Radioactivity (Mus musculus [32]): 3%; Radioactivity [33]: 4.03%; Radioactivity [34]: 78.26%; Radioactivity (Mus musculus [35]): 4.64%; Radioactivity (Mus musculus [36]): 55.86%
2 | N[C@@H](CS)C(=O)SC1CC(=O)N(CCCC[C@@H](NC(=O)CNC(=O)c2cccc([125I])c2)C(=O)O)C1=O (some centres undefined) | 0.2 | 0.15 | 0.18 | 0.65 | 1.09 | 2 | 0.24 | 0.72 | 2.97 | 0.34 | 1.4 | 0.54 | 1.78 | 0.34 | 1.11 | 1.15 | 5.11 | 27.49 | 93.14 | 0.11 | Radioactivity (Mus musculus [37]): 0.04%; Radioactivity (Mus musculus [22]): 1.26%; Radioactivity (Mus musculus [27]): 40.82%; Radioactivity (Mus musculus [28]): 21.6%; Radioactivity (Mus musculus [29]): 1.14%; Radioactivity (Mus musculus [30]): 34.28%; Radioactivity (Mus musculus [31]): 12.6%; Radioactivity (Mus musculus [32]): 3.62%; Radioactivity [33]: 40.97%; Radioactivity [34]: 39.1%; Radioactivity (Mus musculus [35]): 1.73%; Radioactivity (Mus musculus [36]): 66.9%
3 | N[C@@H](CS)C(=O)SC1CC(=O)N(CCCCCNC(=O)CNC(=O)c2cccc([125I])c2)C1=O (some centres undefined) | 0.06 | 0.06 | 0.07 | 0.46 | 1.48 | 0.54 | 0.24 | 0.77 | 1.62 | 0.38 | 0.61 | 0.32 | 0.68 | 0.23 | 0.64 | 0.76 | 7.17 | 34.19 | 93.75 | 0.04 | Radioactivity (Mus musculus [37]): 0.04%; Radioactivity (Mus musculus [22]): 0.8%; Radioactivity (Homo sapiens [23]): 100.07%; Radioactivity (Homo sapiens [24]): 97.26%; Radioactivity (Homo sapiens [25]): 99.12%; Radioactivity (Homo sapiens [26]): 98.56%; Radioactivity (Mus musculus [27]): 59.36%; Radioactivity (Mus musculus [28]): 33.84%; Radioactivity (Mus musculus [29]): 0.71%; Radioactivity (Mus musculus [30]): 55.62%; Radioactivity (Mus musculus [31]): 10.12%; Radioactivity (Mus musculus [32]): 5.72%; Radioactivity [33]: 58.83%; Radioactivity [34]: 25.5%; Radioactivity (Mus musculus [35]): 1.72%; Radioactivity (Mus musculus [36]): 77.12%
